Measured values from ChEMBL document CHEMBL5376019, “Design, synthesis and evaluation of 2-phenylpyrimidine derivatives as novel antifungal agents targeting CYP51” (RSC Med Chem, 2024).
Values after ≈ are worked out from the molar mass of the structure shown.

Experiments:
[1] = tested on: Candida albicans; assay: Antifungal activity against Candida albicans ATCC SC5314 assessed as fungal growth inhibition; type: functional
Procedure, shortened: (§1)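 Broth microdilution per NCCLS M27-A3, with fluconazole as positive control. Assay medium was RPMI 1640 buffered with MOPS. Inocula were diluted to 1–5 × 10^3 CFU mL−1 and seeded in 96-well plates. Compounds were dissolved in DMSO and serially diluted in the growth medium. MIC was the read-out.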

[2] = tested on: Cryptococcus neoformans; assay: Antifungal activity against Cryptococcus neoformans CGMCC 2.3161 assessed as fungal growth inhibition; type: functional; procedure, shortened: as §1
[3] = Metabolic stability in human liver microsomes assessed as intrinsic clearance measured upto 60 min by LC-MS/MS analysis; type: ADME, Microsome; details: 1 h
Procedure, shortened: (§2)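 Human liver microsomes were diluted to 0.59 mg mL−1 in 100 mM potassium phosphate buffer and prewarmed 10 min at 37 °C. Compound was added from a 100 μM working solution. Incubation was 60 min at 37 °C with NADPH, alongside a no-cofactor control. Samples taken at 5, 15, 30, 45 and 60 min were quenched in acetonitrile containing tolbutamide and labetalol, centrifuged, and analysed by LC-MS/MS.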

[4] = tested on: Candida albicans; assay: Antifungal activity against Candida albicans CPCC400616 assessed as fungal growth inhibition; type: functional; procedure, shortened: as §1
[5] = tested on: Candida parapsilosis; assay: Antifungal activity against Candida parapsilosis GIM 2.190 assessed as fungal growth inhibition; type: functional; details: Lodderomyces parapsilosis; procedure, shortened: as §1
[6] = tested on: Nakaseomyces glabratus; assay: Antifungal activity against clinical isolate Candida glabrata assessed as fungal growth inhibition; type: functional; procedure, shortened: as §1
[7] = target: CYP3A4 (Homo sapiens, UniProt P08684); assay: Inhibition of CYP3A4 in human liver microsomes using midazolam and testosterone as substrates at 10 uM incubated for 10 min by LC-MS/MS analysis relative to control; type: ADME, Microsome; details: probe midazolam and testosterone
CYP3A4, sequence (P08684 whole entry, canonical isoform): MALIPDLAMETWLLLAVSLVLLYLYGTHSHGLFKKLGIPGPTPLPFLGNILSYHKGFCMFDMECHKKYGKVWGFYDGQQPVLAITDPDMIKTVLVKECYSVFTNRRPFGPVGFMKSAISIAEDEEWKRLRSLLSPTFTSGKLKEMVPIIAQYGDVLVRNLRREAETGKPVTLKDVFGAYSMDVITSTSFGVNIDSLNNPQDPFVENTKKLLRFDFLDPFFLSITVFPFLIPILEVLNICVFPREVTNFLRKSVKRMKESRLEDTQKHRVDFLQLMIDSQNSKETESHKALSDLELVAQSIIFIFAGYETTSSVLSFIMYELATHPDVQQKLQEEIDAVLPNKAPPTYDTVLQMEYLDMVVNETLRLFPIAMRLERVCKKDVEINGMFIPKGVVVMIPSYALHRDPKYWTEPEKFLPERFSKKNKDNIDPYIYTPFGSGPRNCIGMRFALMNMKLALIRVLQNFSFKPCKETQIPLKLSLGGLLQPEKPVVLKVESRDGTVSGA
Procedure, shortened: (§3)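 Human liver microsomes (0.253 mg mL−1) were used with probe substrates: phenacetin 90 μM (1A2), diclofenac 8 μM (2C9), S-mephenytoin 20 μM (2C19), dextromethorphan 4 μM (2D6), and midazolam 2 μM plus testosterone 50 μM (3A4). Test compound was at 10 μM. Mixtures were preincubated 5 min at 37 °C, then started with an NADPH regenerating system and run 10 min at 37 °C. Reactions were stopped with internal standard and supernatant analysed by LC-MS/MS. Isoform-selective inhibitors at 10 μM served as positive controls.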

[8] = tested on: L929; assay: Cytotoxicity against mouse L929 cells assessed as reduction in cell viability at 32 uM incubated for 24 hrs by CCK-8 assay; type: toxicity, cell-based; details: l929, 24 h
Procedure, shortened: (§4)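 Cells from ATCC were grown in RPMI-1640 or DMEM with 10% FBS and 1% penicillin/streptomycin. They were seeded at 5 × 10^4 cells/well and allowed to adhere overnight at 37 °C, 5% CO2, with at least 6 replicates per group. Compounds were applied at 2–64 μM for 24 h; medium-only wells served as control. Viability was measured by CCK-8 absorbance at 450 nm.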

[9] = tested on: Candida tropicalis; assay: Antifungal activity against Candida tropicalis CGMCC 2.3739 assessed as fungal growth inhibition; type: functional; procedure, shortened: as §1
[10] = target: T1, CYP1A2 (Homo sapiens, UniProt P05177); assay: Inhibition of CYP1A2 in human liver microsomes using phenacetin as substrate at 10 uM incubated for 10 min by LC-MS/MS analysis relative to control; type: ADME, Microsome; details: probe phenacetin; procedure, shortened: as §3
T1 sequence (P05177 whole entry): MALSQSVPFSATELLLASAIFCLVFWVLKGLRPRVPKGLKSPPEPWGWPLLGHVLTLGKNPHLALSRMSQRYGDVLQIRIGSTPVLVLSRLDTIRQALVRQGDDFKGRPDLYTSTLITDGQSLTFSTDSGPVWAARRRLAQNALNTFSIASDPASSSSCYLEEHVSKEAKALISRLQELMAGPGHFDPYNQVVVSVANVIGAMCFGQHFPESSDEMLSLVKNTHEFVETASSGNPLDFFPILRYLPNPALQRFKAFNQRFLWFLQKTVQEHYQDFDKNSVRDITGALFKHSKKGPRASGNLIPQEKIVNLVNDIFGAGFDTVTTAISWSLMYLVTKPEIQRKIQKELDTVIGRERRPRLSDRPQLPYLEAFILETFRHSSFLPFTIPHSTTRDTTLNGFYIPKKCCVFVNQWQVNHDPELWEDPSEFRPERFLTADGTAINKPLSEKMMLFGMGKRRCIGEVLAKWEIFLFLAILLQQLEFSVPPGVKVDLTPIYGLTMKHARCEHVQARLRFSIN

[11] = tested on: MDA-MB-231; assay: Cytotoxicity against human MDA-MB-231 cells assessed as reduction in cell viability at 32 uM incubated for 24 hrs by CCK-8 assay; type: toxicity, cell-based; details: mda-mb-231, 24 h; procedure, shortened: as §4
[12] = target: CYP2C9 (Homo sapiens, UniProt P11712); assay: Inhibition of CYP2C9 in human liver microsomes using diclofenac as substrate at 10 uM incubated for 10 min by LC-MS/MS analysis relative to control; type: ADME, Microsome; details: probe diclofenac; procedure, shortened: as §3
CYP2C9, sequence (P11712 whole entry): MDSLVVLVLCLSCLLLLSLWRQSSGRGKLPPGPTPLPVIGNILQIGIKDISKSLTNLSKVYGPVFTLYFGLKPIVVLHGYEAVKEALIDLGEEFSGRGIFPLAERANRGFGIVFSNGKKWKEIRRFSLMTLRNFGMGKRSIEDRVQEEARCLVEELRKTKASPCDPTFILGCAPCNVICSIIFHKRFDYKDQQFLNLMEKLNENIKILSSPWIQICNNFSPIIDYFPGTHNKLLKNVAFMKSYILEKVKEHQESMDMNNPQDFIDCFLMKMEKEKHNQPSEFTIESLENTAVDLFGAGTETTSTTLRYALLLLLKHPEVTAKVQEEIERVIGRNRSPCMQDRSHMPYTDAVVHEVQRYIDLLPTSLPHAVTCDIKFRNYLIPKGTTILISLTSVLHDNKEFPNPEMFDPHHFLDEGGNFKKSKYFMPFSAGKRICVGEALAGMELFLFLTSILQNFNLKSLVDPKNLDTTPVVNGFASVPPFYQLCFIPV

[13] = tested on: DU-145; assay: Cytotoxicity against human DU-145 cells assessed as reduction in cell viability at 32 uM incubated for 24 hrs by CCK-8 assay; type: toxicity, cell-based; details: du-145, 24 h; procedure, shortened: as §4
[14] = Metabolic stability in human liver microsomes assessed as remaining measured upto 60 min by LC-MS/MS analysis; type: ADME, Microsome; details: read-out: Stability; procedure, shortened: as §2
[15] = target: CYP2C19 (Homo sapiens, UniProt P33261); assay: Inhibition of CYP2C19 in human liver microsomes using S-mephenytoin as substrate at 10 uM incubated for 10 min by LC-MS/MS analysis relative to control; type: ADME, Microsome; details: probe S-mephenytoin; procedure, shortened: as §3
CYP2C19, sequence (P33261 whole entry): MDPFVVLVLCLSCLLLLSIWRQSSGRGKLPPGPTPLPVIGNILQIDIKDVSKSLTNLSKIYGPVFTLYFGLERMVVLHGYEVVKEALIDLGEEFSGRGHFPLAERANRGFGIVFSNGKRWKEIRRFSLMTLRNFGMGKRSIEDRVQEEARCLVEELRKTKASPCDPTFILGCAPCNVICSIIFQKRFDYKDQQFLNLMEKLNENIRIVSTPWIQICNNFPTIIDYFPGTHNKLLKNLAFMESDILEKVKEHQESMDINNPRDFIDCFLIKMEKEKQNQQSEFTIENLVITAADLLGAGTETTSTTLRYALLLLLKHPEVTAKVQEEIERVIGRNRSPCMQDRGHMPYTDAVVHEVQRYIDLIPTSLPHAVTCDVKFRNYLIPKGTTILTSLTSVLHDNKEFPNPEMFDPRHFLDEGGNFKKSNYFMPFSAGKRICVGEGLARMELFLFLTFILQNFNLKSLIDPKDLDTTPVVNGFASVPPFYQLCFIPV

[16] = tested on: Pichia kudriavzevii; assay: Antifungal activity against Pichia kudriavzevii GIM 2.1 assessed as fungal growth inhibition; type: functional; procedure, shortened: as §1
[17] = target: CYP2D6 (Homo sapiens, UniProt P10635); assay: Inhibition of CYP2D6 in human liver microsomes using dextromethorphan as substrate at 10 uM incubated for 10 min by LC-MS/MS analysis relative to control; type: ADME, Microsome; details: probe dextromethorphan; procedure, shortened: as §3
CYP2D6, sequence (P10635 whole entry): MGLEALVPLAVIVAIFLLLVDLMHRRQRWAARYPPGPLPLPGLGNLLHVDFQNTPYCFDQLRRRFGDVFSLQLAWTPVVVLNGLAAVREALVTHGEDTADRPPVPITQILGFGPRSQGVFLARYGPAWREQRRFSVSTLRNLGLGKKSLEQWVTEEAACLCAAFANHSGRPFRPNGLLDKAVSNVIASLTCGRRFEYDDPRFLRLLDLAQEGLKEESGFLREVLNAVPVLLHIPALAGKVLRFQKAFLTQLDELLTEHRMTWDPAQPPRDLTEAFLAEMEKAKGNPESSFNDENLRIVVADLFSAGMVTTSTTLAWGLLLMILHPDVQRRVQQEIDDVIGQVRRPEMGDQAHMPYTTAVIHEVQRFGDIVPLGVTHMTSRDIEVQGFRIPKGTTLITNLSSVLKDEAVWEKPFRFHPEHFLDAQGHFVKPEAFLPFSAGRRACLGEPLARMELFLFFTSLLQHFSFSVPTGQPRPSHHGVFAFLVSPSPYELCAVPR

[18] = Metabolic stability in human liver microsomes assessed as half life measured upto 60 min by LC-MS/MS analysis; type: ADME, Microsome; procedure, shortened: as §2

MIC [1]: 0.25 µg/mL (≈ 0.561 µM) | MIC [2]: 32 µg/mL (≈ 71.8 µM) | CLH [3]: 94 µL/min/mg | MIC [4]: 1 µg/mL (≈ 2.24 µM) | MIC [5]: 1 µg/mL (≈ 2.24 µM) | MIC [6]: 1 µg/mL (≈ 2.24 µM) | inhibition at 10 min, 10 µM [7]: 92.3% | MIC [9]: 0.25 µg/mL (≈ 0.561 µM) | inhibition at 10 min, 10 µM [10]: 38.4% | inhibition at 10 min, 10 µM [12]: 89.8% | remaining at 1 h [14]: 6.33% | inhibition at 10 min, 10 µM [15]: 89.4% | MIC [16]: 1 µg/mL (≈ 2.24 µM) | inhibition at 10 min, 10 µM [17]: 72.3% | half-life [18]: 14.8 min
Compound: COc1ccc(C(=O)C(Cn2ccnc2)NC(=O)c2cnc(-c3cccc(F)c3)nc2)cc1 (racemic)
Activity [8]: Non-Toxic | Activity [11]: Non-Toxic | Activity [13]: Non-Toxic
